How the values were obtained:
[1] = Drug metabolism in human hepatocytes assessed as formation of 5-(4-((6-hydroxy-1-methyl-1H-benzo[d]imidazol-2-yl)methoxy)benzyl)thiazolidine-2,4-dione at 30 uM after 3 hrs by radio-HPLC/LC-MS/MS analysis in presence of NADPH-generating system and NADPH-generating system/SAM; assay type: ADME, cell-based, Hepatocyte
Cytochrome P450 2C8 = target: T1, Cytochrome P450 2C8 (Homo sapiens, UniProt P10632); assay: Activity of human CYP2C8 expressed in microsomes isolated from baculovirus infected insect cell assessed as enzyme-mediated 5-hydroxy-5-(4-((6-methoxy-1-methyl-1H-benzo[d]imidazol-2-yl)methoxy)benzyl)thiazolidine-2,4-dione formation at 20 uM after 2 hrs by radio-HPLC/LC-MS/MS analysis in presence of NADPH-generating system and NADPH-generating system/SAM; assay type: ADME
T1 sequence (P10632 whole entry): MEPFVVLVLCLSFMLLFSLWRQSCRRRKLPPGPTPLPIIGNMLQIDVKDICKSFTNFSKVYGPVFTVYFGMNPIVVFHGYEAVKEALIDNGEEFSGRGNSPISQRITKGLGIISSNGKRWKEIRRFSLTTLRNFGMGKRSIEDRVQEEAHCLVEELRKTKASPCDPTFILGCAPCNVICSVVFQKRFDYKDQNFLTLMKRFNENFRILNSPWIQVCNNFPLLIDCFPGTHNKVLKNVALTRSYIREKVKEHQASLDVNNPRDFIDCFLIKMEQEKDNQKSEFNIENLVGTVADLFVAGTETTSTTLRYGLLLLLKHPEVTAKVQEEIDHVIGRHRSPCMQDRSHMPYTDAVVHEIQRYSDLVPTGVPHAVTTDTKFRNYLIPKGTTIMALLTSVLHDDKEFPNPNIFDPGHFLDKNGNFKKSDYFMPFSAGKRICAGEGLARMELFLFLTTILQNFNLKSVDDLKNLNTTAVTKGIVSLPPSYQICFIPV
Method in brief: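 Baculovirus/insect-cell microsomes expressing single human CYPs, 1 mg/ml protein, with 50 mM potassium phosphate (pH 7.4) or 100 mM Tris-HCl (pH 7.5). NADPH-generating system: 2 mM NADP⁺, 20 mM glucose 6-phosphate, 2 units/ml G6PDH, 10 mM MgCl₂. [¹⁴C]rivoglitazone at 20 μM, 2 h at 37°C with shaking. Control used insect-cell control supersomes. Stopped with acetonitrile; supernatant concentrated under nitrogen; metabolites analysed by radio-HPLC, LC-MS and LC-MS/MS.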

[2] = target: T2, UDP-glucuronosyltransferase 2B7 (Homo sapiens, UniProt P16662); assay: Activity of human UGT2B7 expressed in microsomes isolated from baculovirus infected insect cell assessed as enzyme-mediated (2S,3S,4S,5R,6R)-6-((1-carboxy-2-(4-((6-methoxy-1-methyl-1H-benzo[d]imidazol-2-yl)methoxy)phenyl)ethylthio)carbonylamino)-3,4,5-trihydroxytetrahydro-2H-pyran-2-carboxylic acid formation at 20 uM after 4 hrs by radio-HPLC/LC-MS/MS analysis in presence of NADPH-generating system/SAM; assay type: ADME
T2 sequence (P16662 whole entry): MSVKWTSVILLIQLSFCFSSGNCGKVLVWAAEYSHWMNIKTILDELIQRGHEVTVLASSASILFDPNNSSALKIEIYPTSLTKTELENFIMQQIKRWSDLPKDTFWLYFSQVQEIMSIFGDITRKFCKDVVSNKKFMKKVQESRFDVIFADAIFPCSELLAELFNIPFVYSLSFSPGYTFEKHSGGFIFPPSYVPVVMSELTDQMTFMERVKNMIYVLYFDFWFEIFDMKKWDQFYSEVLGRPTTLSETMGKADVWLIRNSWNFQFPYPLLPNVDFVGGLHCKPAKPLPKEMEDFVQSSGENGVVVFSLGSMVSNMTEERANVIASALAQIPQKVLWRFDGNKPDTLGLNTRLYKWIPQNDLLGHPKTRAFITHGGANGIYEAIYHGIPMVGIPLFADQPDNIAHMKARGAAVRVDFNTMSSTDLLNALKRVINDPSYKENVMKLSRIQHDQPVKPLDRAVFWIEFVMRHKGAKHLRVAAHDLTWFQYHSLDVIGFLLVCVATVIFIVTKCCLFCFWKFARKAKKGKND

[3] = Drug metabolism in monkey hepatocytes assessed as formation of 3-(4-((6-methoxy-1-methyl-1H-benzo[d]imidazol-2-yl)methoxy)phenyl)-2-(methylsulfonyl)propanamide at 30 uM after 3 hrs by radio-HPLC/LC-MS/MS analysis in presence of NADPH-generating system/SAM; settings: cynomolgus monkey
Cytochrome P450 2D6 = Cytochrome P450 2D6 (Homo sapiens, UniProt P10635); assay: Activity of human CYP2D6 expressed in microsomes isolated from baculovirus infected insect cell assessed as enzyme-mediated 3-(4-((6-methoxy-1-methyl-1H-benzo[d]imidazol-2-yl)methoxy)phenyl)-2-(methylthio)propanoic acid formation at 20 uM after 2 hrs by radio-HPLC/LC-MS/MS analysis in presence of NADPH-generating system/SAM and UDPGA/SAM; assay type: ADME
[4] = Drug metabolism in monkey hepatocytes assessed as formation of 3-(4-((6-methoxy-1-methyl-1H-benzo[d]imidazol-2-yl)methoxy)phenyl)-2-(methylsulfinyl)propanamide at 30 uM after 3 hrs by radio-HPLC/LC-MS/MS analysis in presence of NADPH-generating system/SAM; settings: cynomolgus monkey
[5] = Drug metabolism in cynomolgus monkey liver microsomes assessed as formation of 5-(4-((6-hydroxy-1-methyl-1H-benzo[d]imidazol-2-yl)methoxy)benzyl)thiazolidine-2,4-dione at 20 uM after 2 hrs by radio-HPLC/LC-MS/MS analysis in presence of NADPH-generating system and NADPH-generating system/SAM; assay type: ADME, Macaca fascicularis
[6] = Drug metabolism in human hepatocytes assessed as formation of (2S,3S,4S,5R,6R)-6-((1-carboxy-2-(4-((6-methoxy-1-methyl-1H-benzo[d]imidazol-2-yl)methoxy)phenyl)ethylthio)carbonylamino)-3,4,5-trihydroxytetrahydro-2H-pyran-2-carboxylic acid at 30 uM after 3 hrs by radio-HPLC/LC-MS/MS analysis in presence of UDPGA and UDPGA/SAM; assay type: ADME, cell-based, Hepatocyte
[7] = Drug metabolism in rat hepatocytes assessed as formation of 2-mercapto-3-(4-((6-methoxy-1-methyl-1H-benzo[d]imidazol-2-yl)methoxy)phenyl)propanoic acid at 30 uM after 3 hrs by radio-HPLC/LC-MS/MS analysis in presence of UDPGA, UDPGA/SAM and NADPH-generating system; assay type: ADME, cell-based, Hepatocyte
Cytochrome P450 3A5 = Cytochrome P450 3A5 (Homo sapiens, UniProt P20815); assay: Activity of human CYP3A5 expressed in microsomes isolated from baculovirus infected insect cell assessed as enzyme-mediated 3-(4-((6-methoxy-1-methyl-1H-benzo[d]imidazol-2-yl)methoxy)phenyl)-2-(methylsulfinyl)propanamide formation at 20 uM after 2 hrs by radio-HPLC/LC-MS/MS analysis in presence of NADPH-generating system/SAM; assay type: ADME
Method in brief: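 cDNA-expressed human CYP3A5 in baculovirus-insect-cell microsomes (1 mg/ml protein) was incubated with [¹⁴C]rivoglitazone (20 μM) in 50 mM potassium phosphate (pH 7.4) or 100 mM Tris-HCl (pH 7.5). NADPH-generating system: 2 mM NADP⁺, 20 mM glucose 6-phosphate, 2 units/ml G6PDH, 10 mM MgCl₂. Incubation ran 2 h at 37°C with shaking; insect-cell control supersomes served as control. Acetonitrile stop, supernatant concentrated, then radio-HPLC, LC-MS and LC-MS/MS.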

Cytochrome P450 2D6, sequence (P10635 whole entry): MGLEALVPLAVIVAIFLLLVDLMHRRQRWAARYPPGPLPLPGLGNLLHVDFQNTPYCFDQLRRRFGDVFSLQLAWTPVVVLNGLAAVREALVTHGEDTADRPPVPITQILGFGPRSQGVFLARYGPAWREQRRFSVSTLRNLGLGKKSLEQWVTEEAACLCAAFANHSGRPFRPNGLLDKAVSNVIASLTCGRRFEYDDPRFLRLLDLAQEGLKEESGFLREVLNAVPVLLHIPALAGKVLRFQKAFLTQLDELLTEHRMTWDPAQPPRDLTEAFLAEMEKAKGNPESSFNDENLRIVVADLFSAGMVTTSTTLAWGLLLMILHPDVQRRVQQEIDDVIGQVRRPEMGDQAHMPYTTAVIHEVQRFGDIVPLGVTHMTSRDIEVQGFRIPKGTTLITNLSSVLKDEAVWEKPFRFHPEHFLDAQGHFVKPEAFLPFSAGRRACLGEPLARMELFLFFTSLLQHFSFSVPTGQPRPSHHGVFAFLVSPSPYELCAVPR
Cytochrome P450 3A5, sequence (P20815 whole entry): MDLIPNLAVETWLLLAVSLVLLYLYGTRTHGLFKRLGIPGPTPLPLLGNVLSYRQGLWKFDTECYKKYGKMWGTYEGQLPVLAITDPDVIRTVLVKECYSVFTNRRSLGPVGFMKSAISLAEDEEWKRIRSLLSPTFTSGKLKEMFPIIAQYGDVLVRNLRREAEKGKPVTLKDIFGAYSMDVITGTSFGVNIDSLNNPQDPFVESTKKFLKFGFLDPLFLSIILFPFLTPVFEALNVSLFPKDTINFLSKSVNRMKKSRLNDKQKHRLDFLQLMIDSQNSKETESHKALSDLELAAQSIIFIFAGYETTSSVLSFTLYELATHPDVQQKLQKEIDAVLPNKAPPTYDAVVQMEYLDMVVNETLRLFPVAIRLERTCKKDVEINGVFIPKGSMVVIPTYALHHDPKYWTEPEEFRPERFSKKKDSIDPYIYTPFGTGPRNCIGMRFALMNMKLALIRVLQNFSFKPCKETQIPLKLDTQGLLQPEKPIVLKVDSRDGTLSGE

Question: For `COc1ccc2nc(COc3ccc(C[14CH]4SC(=O)NC4=O)cc3)n(C)c2c1.Cl` (racemic), which Drug metabolism [1] is on record?
Answer: metabolite_detected

Question: What about the Drug metabolism (Cytochrome P450 2C8) of the same compound?
Answer: metabolite_detected

Question: What about the Drug metabolism [2] of the same compound?
Answer: metabolite_detected

Question: What about the Drug metabolism [3] of the same compound?
Answer: metabolite_not_detected

Question: And the Drug metabolism (Cytochrome P450 2D6)?
Answer: metabolite_not_detected

Question: What about the Drug metabolism [4] of the same compound?
Answer: metabolite_not_detected

Question: What about the Drug metabolism [5] of the same compound?
Answer: metabolite_detected

Question: And the Drug metabolism [6]?
Answer: metabolite_detected

Question: What about the Drug metabolism [7] of the same compound?
Answer: metabolite_not_detected

Question: What about the Drug metabolism (Cytochrome P450 3A5) of the same compound?
Answer: metabolite_not_detected

— ChEMBL document CHEMBL3526048, “In vitro metabolism of rivoglitazone, a novel peroxisome proliferator-activated receptor γ agonist, in rat, monkey, and human liver microsomes and freshly isolated hepatocytes” (Drug Metab Dispos, 2011)
